Converted amounts (≈) assume the structure as drawn.
Legend:
[1] = test system: Mycolicibacterium vaccae; assay: Antibacterial activity against Mycobacterium vaccae IMET10670 by broth microdilution method; type: functional
Method in brief: (§1)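 Broth microdilution in Mueller-Hinton broth No.2 (MHII) following CLSI guidelines. The MIC (μM) was read by visual end point. Each compound was tested in triplicate.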

[2] = test system: Escherichia coli; assay: Antibacterial activity against Escherichia coli DC0 by broth microdilution method; type: functional; method in brief: as §1
[3] = test system: Pseudomonas aeruginosa; assay: Antibacterial activity against wild type Pseudomonas aeruginosa K799 by broth microdilution method; type: functional; method in brief: as §1
[4] = test system: Micrococcus luteus; assay: Antibacterial activity against Micrococcus luteus ATCC 10240 by broth microdilution method; type: functional; method in brief: as §1
[5] = test system: Escherichia coli; assay: Antibacterial activity against Escherichia coli DC2 by broth microdilution method; type: functional; method in brief: as §1
[6] = test system: Pseudomonas aeruginosa; assay: Antibacterial activity against Pseudomonas aeruginosa K799/61 by broth microdilution method; type: functional; method in brief: as §1
[7] = test system: Staphylococcus aureus; assay: Antibacterial activity against Staphylococcus aureus SG511 by broth microdilution method; type: functional; method in brief: as §1
[8] = test system: Acinetobacter baumannii; assay: Antibacterial activity against Acinetobacter baumannii ATCC 17961 by broth microdilution method; type: functional; method in brief: as §1
[9] = test system: Bacillus subtilis; assay: Antibacterial activity against Bacillus subtilis ATCC 6633 by broth microdilution method; type: functional; method in brief: as §1
[10] = Retention time of the compound in presence of methyl mercaptoacetate in CH3CN/PBS solution at 37 degC incubated for 3 hrs by HPLC method; type: physicochemical; conditions: buffer
[11] = test system: Acinetobacter baumannii; assay: microbe, parasite or virus in culture; conditions: ATCC 17961, 24 h, read-out: DIZ
[12] = test system: Pseudomonas aeruginosa; assay: microbe, parasite or virus in culture; conditions: K799, 24 h, read-out: DIZ
[13] = test system: Bacillus subtilis; assay: microbe, parasite or virus in culture; conditions: ATCC 6633, 24 h, read-out: DIZ
[14] = test system: Pseudomonas aeruginosa; assay: microbe, parasite or virus in culture; conditions: K799/61, 24 h, read-out: DIZ
[15] = test system: Mycolicibacterium vaccae; assay: Antibacterial activity against Mycobacterium vaccae IMET10670 at 5 ug/ml incubated for 44 hrs at 37 degC by agar diffusion assay; type: functional; conditions: IMET10670, 44 h, read-out: DIZ
Method in brief: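 Agar well diffusion with the sample in H2O at 5 μg/mL. 50 μL was added to 9 mm wells in nutrient or Mueller Hinton II agar. Plates were incubated at 37 °C for 24 h, or 44 h for M. vaccae, and inhibition zones were read.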

[16] = test system: Micrococcus luteus; assay: Antibacterial activity against Micrococcus luteus ATCC 10240 at 5 ug/ml incubated for 24 hrs at 37 degC by agar diffusion assay; type: functional; conditions: ATCC 10240, 24 h, read-out: DIZ
Method in brief: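 Agar well diffusion: the drug was dissolved in water and added to 9 mm wells cut in Standard I Nutrient Agar or Mueller Hinton II agar seeded with the strain. Inhibition zone diameters were read after 24 h at 37 °C. Zones were scored as very unclear where the zone boundary was indistinct.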

[17] = test system: Staphylococcus aureus; assay: Antibacterial activity against Staphylococcus aureus SG511 at 5 ug/ml incubated for 24 hrs at 37 degC by agar diffusion assay; conditions: SG511, 24 h, read-out: DIZ
[18] = test system: Pseudomonas aeruginosa; assay: microbe, parasite or virus in culture; conditions: K799/61, 24 h, read-out: DIZ; remark: listed apart in the source
[19] = test system: Bacillus subtilis; assay: microbe, parasite or virus in culture; conditions: ATCC 6633, 24 h, read-out: DIZ; remark: listed apart in the source
[20] = test system: Escherichia coli; assay: Antibacterial activity against Escherichia coli DC0 at 5 ug/ml incubated for 24 hrs at 37 degC by agar diffusion assay; conditions: DC0, 24 h, read-out: DIZ
[21] = test system: Acinetobacter baumannii; assay: microbe, parasite or virus in culture; conditions: ATCC 17961, 24 h, read-out: DIZ; remark: listed apart in the source

| SMILES | MIC [1] | MIC [2] | MIC [3] | MIC [4] | MIC [5] | MIC [6] | MIC [7] | MIC [8] | MIC [9] | Retention_time [10] | further results |
| --- | --- | --- | --- | --- | --- | --- | --- | --- | --- | --- | --- |
| CC(C)(C)CC(=O)N1CCN(c2cc3c(cc2F)c(=O)c(C(=O)O)cn3C2CC2)CC1 | 2 µM (≈ 0.859 µg/mL) | > 100 µM | > 100 µM | 12.5 µM (≈ 5.37 µg/mL) | 100 µM (≈ 42.9 µg/mL) | > 100 µM | 0.4 µM (≈ 0.172 µg/mL) | 25 µM (≈ 10.7 µg/mL) | < 0.05 µM | – | – |
| CC1=CC(=O)C(C(C)(C)CC(=O)N2CCN(c3ccccc3)CC2)=C(C)C1=O | – | – | – | – | – | – | – | – | – | 11.1 min | – |
| COC(=O)CSc1c(C)c(O)c(C)c2c1OC(=O)CC2(C)C | – | – | – | – | – | – | – | – | – | 9.2 min | – |
| CC(C)(C)OC(=O)N1CCN(c2cc3c(cc2F)c(=O)c(C(=O)O)cn3C2CC2)CC1 | 2 µM (≈ 0.863 µg/mL) | > 100 µM | > 100 µM | > 100 µM | > 100 µM | > 100 µM | 0.4 µM (≈ 0.173 µg/mL) | > 100 µM | < 0.05 µM | – | – |
| O=C(O)c1cn(C2CC2)c2cc(N3CCNCC3)c(F)cc2c1=O [CIPROFLOXACIN] | 0.47 µM (≈ 0.156 µg/mL) | 0.47 µM (≈ 0.156 µg/mL) | 0.47 µM (≈ 0.156 µg/mL) | 8 µM (≈ 2.65 µg/mL) | 0.24 µM (≈ 0.0795 µg/mL) | 0.24 µM (≈ 0.0795 µg/mL) | 0.47 µM (≈ 0.156 µg/mL) | 0.24 µM (≈ 0.0795 µg/mL) | 0.03 µM (≈ 0.00994 µg/mL) | – | zone of inhibition at 5 µg/mL [11]: 18 mm; zone of inhibition at 1.66 µg/mL [12]: 15 mm; zone of inhibition at 1.66 µg/mL [13]: 20 mm; zone of inhibition at 1.66 µg/mL [14]: 24 mm; zone of inhibition at 5 µg/mL [15]: 23 mm; zone of inhibition at 5 µg/mL [16]: 0 mm; zone of inhibition at 5 µg/mL [17]: 21 mm; zone of inhibition at 1.66 µg/mL [18]: 19 mm; zone of inhibition at 1.66 µg/mL [19]: 24 mm; zone of inhibition at 5 µg/mL [20]: 18 mm; zone of inhibition at 5 µg/mL [21]: 21 mm |
| c1ccc(N2CCNCC2)cc1 [PHENYLPIPERAZINE] | – | – | – | – | – | – | – | – | – | 8.5 min | – |

Source: ChEMBL document CHEMBL3585272, “Syntheses and Antibacterial Activity of N-Acylated Ciprofloxacin Derivatives Based on the Trimethyl Lock” (ACS Med Chem Lett, 2015)
